# Assay outcomes deposited in PubChem by Sanford-Burnham Center for Chemical Genomics.
# CCR6 antagonist: antagonists of human CCR6 receptor; inhibition, % at 20 µM; P51684; 0.49% of 340,000 active; AID 493098; CHO-K1 CCR6 PathHunter beta-arrestin, luminescence, CCL20-stimulated;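 active = compounds whose inhibition of the agonist-driven luminescence signal at 20 µM reaches about 50%, limit read from the data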;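 note: cells stimulated with CCL20 at 14 nM final; plate controls were DMSO with CCL20 for no effect and DMSO without agonist for full effect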
# APJ antag: antagonists of human APJ apelin receptor; P35414; CHO-K1 APJ beta-arrestin complementation, luminescence; inhibition, % at 20 µM; 0.32% of 330,000 active; AID 2521;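 active = inhibition above about 40% at 20 µM, limit read from the data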;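 note: cells challenged with 10 nM apelin-13 agonist together with compound; plate controls were apelin-13 plus DMSO wells for no effect and DMSO wells lacking apelin-13 for full effect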
# Target sequence (P35414 whole entry, looked up): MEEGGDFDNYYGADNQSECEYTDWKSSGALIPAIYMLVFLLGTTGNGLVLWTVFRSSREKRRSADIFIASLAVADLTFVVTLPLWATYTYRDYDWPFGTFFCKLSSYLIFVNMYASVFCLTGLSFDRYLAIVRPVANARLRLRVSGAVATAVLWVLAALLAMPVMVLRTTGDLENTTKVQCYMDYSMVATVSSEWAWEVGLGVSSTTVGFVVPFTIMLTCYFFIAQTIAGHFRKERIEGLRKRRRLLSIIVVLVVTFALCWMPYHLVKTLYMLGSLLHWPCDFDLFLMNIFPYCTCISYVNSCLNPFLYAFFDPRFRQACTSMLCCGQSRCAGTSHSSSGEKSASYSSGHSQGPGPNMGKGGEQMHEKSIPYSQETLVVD
# EBI2 block: blocks human EBI2 receptor beta-arrestin signaling; AID 651636; inhibition, % at 5 µM; P32249; EBI2 beta-arrestin recruitment, luminescence, 7a,25-OHC stimulated; 0.81% of 360,000 active; in the data active = inhibition above about 38%;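 note: enzyme fragment complementation signal reports receptor beta-arrestin coupling in cells; 0% = agonist plus DMSO wells and 100% = wells without agonist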
# Target sequence (P32249 whole entry, looked up, the tested form may be a part): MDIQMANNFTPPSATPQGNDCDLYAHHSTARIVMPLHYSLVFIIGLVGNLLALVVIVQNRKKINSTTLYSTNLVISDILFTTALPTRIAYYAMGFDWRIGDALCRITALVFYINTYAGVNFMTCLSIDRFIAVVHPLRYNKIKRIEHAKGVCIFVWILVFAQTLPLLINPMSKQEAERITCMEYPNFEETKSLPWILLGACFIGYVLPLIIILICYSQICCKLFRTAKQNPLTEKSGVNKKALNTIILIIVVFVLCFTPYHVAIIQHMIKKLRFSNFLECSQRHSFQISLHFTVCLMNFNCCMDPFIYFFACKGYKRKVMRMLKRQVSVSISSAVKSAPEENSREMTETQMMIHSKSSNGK
# APJ ag: agonists of human APJ apelin receptor; AID 2520; CHO-K1 APJ PathHunter beta-arrestin, luminescence; 0% DMSO wells, 100% apelin; 0.11% of 330,000 active; P35414; activation, % at 20 µM;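 active = activation more than six SD over the plate average, tested at 20 µM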;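 note: 0% = DMSO alone and 100% = apelin-13 at 10 nM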
#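 Assay system – PathHunter CHO-K1 APJ (AGTRL-1) beta-arrestin reporter cells · Compound – one dose, 20 µM compound, 1% DMSO · Timing – compound 90 min 25 °C, reagent 1 h · Measured by – luminescence from split beta-galactosidase complementation, Galacton Star/Emerald II substrate · Measure – beta-arrestin recruitment to APJ as agonist activity, luminescent signal · Benchmarks – DMSO vs Apelin-13 10 nM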
# CXCR6 block: inhibitors of human CXCR6 receptor; CHO-K1 PathHunter CXCR6 beta-arrestin, luminescence; AID 602244; 0.36% of 360,000 active; inhibition, % at 20 µM; in the data active = inhibition above about 34%, passing the limit was not always enough;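 note: antagonist mode with CXCL16 agonist at 10 nM final; 0% = 10 nM CXCL16 with DMSO and 100% = unstimulated wells without agonist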
# APJ ag conf: confirmation of human APJ apelin receptor agonists | CHO-K1 APJ PathHunter beta-arrestin, luminescence | activation, % at 20 µM | AID 2764 | shares compounds with APJ ag | 10% of 310 active;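 active = activation above 40%, taking the highest of four retests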;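 note: plate controls were DMSO wells for no effect and apelin-13 at 10 nM for full effect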
# * marks the source's active call; other numbers are inactive results; · = no result given. Sampled rows, rich in hits. Any-hit rate of the full collection: about 1.5%.
SMILES,CCR6 antagonist,APJ antag,EBI2 block,APJ ag,CXCR6 block,APJ ag conf
Cc1cccc(NC(=S)NC(=O)/C=C/c2ccccc2)n1,-8.1,-57.1,-36.4,10.6*,-4.6,27.7
CCc1ccc2nc(Nc3nc(COC)cc(=O)[nH]3)nc(C)c2c1,16.9,13.3,-1.6,-0.5,-0.7,·
CCc1ccc2nc(N(CCCN(C)C)C(=O)c3ccc(S(=O)(=O)N4CCc5ccccc5C4)cc3)sc2c1,-9.5,6.1,-3.3,59.5*,-1.1,32.7
O=C(/C=C/c1cccc(Br)c1)N1CCN(c2cccc(C(F)(F)F)c2)CC1,22.2,5.7,16.8,-0.8,4.8,·
Cc1cc(C)n2c(=O)c3ccc(Cl)cc3nc2c1C#N,11.9,-0.5,5.5,1.3,-4.6,·
NC(c1csc(Nc2ccccn2)n1)C1CCCCC1 (stereo not given),·,·,-13.6,·,6.3,·
CC1=NOC(=O)/C1=C\c1ccc(-c2cc(Cl)ccc2Cl)o1,74.3*,-7.1,1.9,65.8*,57.2*,13.1
COC(=O)c1cc(=O)n(Cc2ccco2)c(=Nc2ccc(F)cc2)s1,26.0,23.0,16.0,-7.7,12.5,·
CC(C)C(=O)N1CCN(c2ccc(NC(=O)COc3ccccc3[N+](=O)[O-])cc2)CC1,-5.9,-21.3,-15.0,15.9*,-5.1,53.9*
CCC(c1nnnn1-c1c(C)cccc1C)N1CCN(CC)CC1 (stereo not given),·,·,-3.4,·,6.4,·
Cc1nnc(N2CCCC(C(=O)Nc3cc(F)ccc3F)C2)c2nn(-c3ccccc3)c(C)c12 (stereo not given),4.0,-19.7,-10.5,21.1*,0.4,30.3
FC(F)(F)c1cc(C(F)(F)F)c2ccc(N3CCN(c4ccc(Cl)cc4)CC3)nc2n1,25.2,-3.7,24.5,-0.9,3.6,·
COc1cc(C(=O)c2nccc3cc(OC)c(OC)cc23)c([N+](=O)[O-])cc1OC,-4.4,-11.1,-23.1,13.7*,-1.6,3.9
Cc1ccc(C)c(N(CC(=O)Nc2cc(Cl)ccc2Oc2ccccc2)S(C)(=O)=O)c1,20.1,15.3,39.0,-5.6,1.5,·
O=C(NC1CCCCC1)c1cc2ccccc2cc1O,-7.0,-54.0,-7.9,13.4*,-8.8,12.3
COc1ccc([C@H]2CC(=O)C=C(c3cccc(OC)c3OC)C2)cc1OC,-2.0,8.3,3.0,0.1,-10.4,·
CC1(C(=O)NS(=O)(=O)Cc2cccc(Cl)c2)CCN1C(=O)C/C=C/c1ccccc1 (stereo not given),·,·,2.4,·,-6.1,·
CCn1c(CC(=O)Nc2ccc(C)c(Cl)c2)nnc1SCC(=O)Nc1nc(C)cs1,3.3,-13.9,-0.7,19.6*,-8.3,5.4
Cc1nc2ccc(C(=O)Nc3ccc4c(c3)OCC(=O)N4)cn2c1N(C)C(=O)CCc1ccccc1,·,·,-4.4,·,-1.3,·
COc1ccc(C2CC(c3ccc(Br)cc3)=NN2C(=S)Nc2ccccc2)cc1 (stereo not given),12.3,1.9,13.1,-4.2,10.7,·
CCC(C)NC(=O)CSC1=Nc2ccccc2C2=NC(CC(=O)NCc3ccc(F)cc3)C(=O)N12 (stereo not given),7.4,-15.7,-1.9,51.2*,-4.0,8.0
N/C(=N\OC(=O)c1ccc2ccccc2c1)c1ccccc1Cl,-46.6,-176.7,4.7,43.5*,-17.7,18.3
CCOC(=O)c1ccc(NC(=O)c2cccc(S(=O)(=O)N3CCOCC3)c2)cc1,1.0,-20.1,1.3,13.7*,-25.9,17.3
Cc1nccn1CC(=O)c1ccccc1,·,·,-24.8,·,-0.1,·
Cc1ccc(C(=O)NCc2ccccn2)cc1S(=O)(=O)N1CCOCC1,-1.7,0.7,-7.0,-3.2,-0.6,·
SMILES,CCR6 antagonist,APJ antag,EBI2 block,APJ ag,CXCR6 block,APJ ag conf
CC1=C(C(=O)N(C)C)CC(CC(=O)NCCCN(C)C)C(=O)N1CCCN1CCCC1=O (stereo not given),·,·,-8.9,·,-1.9,·
COc1cccc(NC(=O)Nc2nc(-c3ccc(OC)c(OC)c3)cs2)c1,-2.9,-17.0,-87.8,19.2*,-11.6,32.0
COc1ccc(/C=N/N(C(C)=O)c2nc(-c3ccc(C)cc3)cs2)cc1,9.3,-34.6,-3.5,49.6*,2.0,13.6
O=C(c1ccccc1)N1CCN(c2ncccn2)CC1,-2.2,-7.7,-1.7,0.4,7.3,·
CC(C)(C)C(=O)N1CCN(c2ccc(Cl)cc2[N+](=O)[O-])CC1,9.0,26.8,11.6,-2.9,1.1,·
N/C(=N\OC(=O)c1cc(Br)ccc1Cl)c1cccnc1,-15.9,-104.6,-20.9,11.0*,-18.3,28.3
CC(C)(C)NC(=O)C(C1CC1)n1c(=O)c(-c2ccccc2)nc2ccccc21 (stereo not given),·,·,5.6,·,·,·
CC(=O)Oc1ccccc1Cn1c(C)c(C(=O)NCc2cccc([N+](=O)[O-])c2)sc1=O,·,·,0.8,·,4.1,·
CC1(Oc2ccc(CC#N)cc2)CCN(Cc2ccc(-n3ccnc3)cc2)C1 (stereo not given),·,·,3.9,·,1.1,·
COc1cc(S(=O)(=O)N2CCN(Cc3ccc4c(c3)OCO4)CC2)ccc1NC(C)=O,·,-4.5,-2.4,16.3*,-1.7,-3.6
Cc1cc(C)n(CCNC(=O)[C@H]2O[C@@H](n3ccc(N)nc3=O)[C@H](O)[C@@H]2O)n1,·,·,-1.1,·,-2.7,·
CCCCCCCCN1C(=O)[C@H](CC(=O)NCc2cccc3ccccc23)C[C@@]2(C(=O)OCC)CCCC=C12,·,·,6.4,·,11.5,·
O=C(C1CCC(CNS(=O)(=O)c2cccs2)CC1)N1CCN(c2ccc(Cl)cc2)CC1 (stereo not given),-6.7,-40.2,-32.0,25.9*,-13.0,19.7
COC(=O)c1cnc(Oc2ccc(NC(=O)NC(=O)c3ccccc3Cl)cc2)cc1C(F)(F)F,6.5,-15.1,-18.1,19.6*,-7.2,16.6
Cc1cccc(C)c1NC(=S)NNc1ncc(C(F)(F)F)cc1Cl,28.6,29.2,-0.9,-4.9,16.1,·
Cc1ccc2c(c1)c(=O)c1c3n2CCN(C(=O)CCl)C3CC1 (stereo not given),-4.5,-15.5,-20.6,36.6*,1.0,22.2
c1ccc(-c2nc(N3CCCCCC3)nc(-n3ccnc3)n2)cc1,27.7,-11.9,10.5,26.2*,4.3,11.7
O=C(COC(=O)c1ccc2c(c1Cl)C(=O)c1ccccc1C2=O)NC1CC1,-17.9,-29.5,-8.9,12.6*,-24.2,25.0
CCCCNc1c(-c2cccc(-c3ccc(OC)cc3)c2)nc2ccc(C)cn12,-3.2,-26.3,-95.0,52.3*,-11.0,14.6
CCOC(=O)C1=C(C)N=c2s/c(=C/c3ccco3)c(=O)n2C1c1cccc(OC)c1 (stereo not given),37.3,-19.3,·,-2.8,·,·
Fc1ccc(CNC(=S)Nc2ccc(Cl)cc2Cl)cc1,-7.2,13.4,-9.6,-2.1,-2.7,·
N/C(=N\OC(=O)c1cccc(Br)c1)c1ccccn1,-36.7,-157.8,-39.4,33.8*,-22.0,10.9
O=C(NC(=S)NNC(=O)c1ccccc1O)c1cccs1,17.0,9.2,-7.5,-3.7,12.2,·
COc1ccc(N2CSC3=C(C#N)C(c4cc(OC)ccc4OC)CC(=O)N3C2)c(OC)c1 (stereo not given),13.5,-15.1,-2.6,20.1,-12.5,·
Cc1cc(O)ccc1-c1cccc2nccn12,·,·,-2.1,·,-4.9,·
